Laboratory results as given in ChEMBL document CHEMBL1141754, “A labdane diterpene glucoside from the rhizomes of Curcuma mangga” (J Nat Prod, 2005).

Tests used:
[1] = system: MCF7; experiment: Cytotoxicity against human MCF7; format: functional, cell-based
Procedure, shortened: (§1)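 Five human cancer lines: HL-60 (leukemia), HepG2 (liver), MCF-7 (breast), DU-145 (prostate) and NCI-H460 (lung). IC50 given in μM ± SD from three experiments, each run in triplicate.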

[2] = system: DU-145; experiment: Cytotoxicity against human DU145; format: functional, cell-based; procedure, shortened: as §1
[3] = system: HepG2; experiment: Cytotoxicity against human HepG2; format: functional, cell-based; procedure, shortened: as §1
[4] = Antioxidant activity assessed as inhibition of copper-induced lipid peroxidation by Fe3(CN)6 method at 300 uM; format: functional; parameters: scale not given: the % may be the effect or the level left
[5] = system: HL-60; experiment: Cytotoxicity against human HL60; format: functional, cell-based; procedure, shortened: as §1
[6] = system: NCI-H460; experiment: Cytotoxicity against human NCI-H460; format: functional, cell-based; procedure, shortened: as §1

## COc1cc2ccc(=O)oc2cc1O [SCOPOLETIN]
[1]
  IC50: > 50 µM
[2]
  IC50: > 50 µM
[3]
  IC50: > 50 µM
[4]
  Activity: 94.9%
[5]
  IC50: > 50 µM
[6]
  IC50: > 50 µM

## C=C1CC[C@H]2C(C)(C)CCC[C@]2(C)[C@H]1C/C=C(/C=O)CC(OC)OC
[4]
  Activity: 11.5%

## COc1cc(/C=C/C(O)=C/C(=O)/C=C/c2ccc(O)cc2)ccc1O [DEMETHOXYCURCUMIN]
[1]
  IC50: 18.5 µM
[2]
  IC50: 21.7 µM
[3]
  IC50: > 50 µM
[4]
  Activity: 93.8%
[5]
  IC50: 24.2 µM
[6]
  IC50: 25.7 µM

## O=C(/C=C/c1ccc(O)cc1)CC(=O)/C=C/c1ccc(O)cc1 [BISDEMETHOXYCURCUMIN]
[1]
  IC50: 33.8 µM
[2]
  IC50: 30.1 µM
[3]
  IC50: > 50 µM
[4]
  Activity: 93.3%
[5]
  IC50: 25.1 µM
[6]
  IC50: 88.1 µM

## Cc1cc(C(C)(C)C)c(O)c(C(C)(C)C)c1
[4]
  Activity: 99.9%

## C=C1CC[C@H]2C(C)(C)CCC[C@]2(C)[C@H]1C[C@@H](O)C1=CC(O)OC1=O (stereo partly specified) [ZERUMIN B]
[1]
  IC50: 0.59 µM
[2]
  IC50: 11.2 µM
[3]
  IC50: 25.3 µM
[4]
  Activity: 16.5%
[5]
  IC50: 7.21 µM

## C=C1CC[C@H]2C(C)(C)CCC[C@]2(C)[C@H]1C/C=C(/C=O)CC=O
[4]
  Activity: 5.7%

## O=C(/C=C/C=C/c1ccc(O)cc1)/C=C/c1ccc(O)cc1
[4]
  Activity: 92.9%

## COc1cc(/C=C/C(=O)CC(=O)/C=C/c2ccc(O)c(OC)c2)ccc1O [CURCUMIN]
[1]
  IC50: 10.4 µM
[2]
  IC50: 20.6 µM
[3]
  IC50: 35.5 µM
[4]
  Activity: 96.5%
[5]
  IC50: 34.2 µM
[6]
  IC50: 27.6 µM

## CC1(C)[C@@H](O[C@@H]2O[C@H](CO)[C@@H](O)[C@H](O)[C@H]2O)CC[C@]2(C)[C@H]3CC(C4=CCOC4=O)OC(O)[C@H]3CC[C@@H]12 (stereo partly specified)
[4]
  Activity: 0%

## Cc1c(C)c2c(c(C)c1O)CC[C@@](C)(CCC[C@H](C)CCC[C@H](C)CCCC(C)C)O2
[4]
  Activity: 45.2%

## O=c1c(O)c(-c2ccc(O)c(O)c2)oc2cc(O)cc(O)c12
[4]
  Activity: 51.3%
